The values below come from ChEMBL document CHEMBL3751733, “Synergistic Antifungal Meroterpenes and Dioxolanone Derivatives from the Endophytic Fungus Guignardia sp” (J Nat Prod, 2015).

Values after ≈ are worked out from the molar mass of the structure shown. Where only a bound is given, the exact number is not on record here.

Data set [1] has as its system Candida albicans. Kind of data set: Antifungal activity against Candida albicans ATCC 24433 assessed as growth inhibition after 24 hrs by broth microdilution assay. It is filed as functional. The following applies: ATCC 24433, 24 h. The method, boiled down:
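Broth microdilution: 24-h colonies suspended in 0.85% saline, diluted in RPMI-1640 with MOPS to 1.0 × 10^4 cfu/mL final, mixed 1:1 with sample; 35 °C, 24 h; OD 595 nm. MIC = lowest concentration giving 80% growth reduction. Fluconazole positive control; SD from three independent experiments.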

The subject of data set [2] is Candida albicans. Kind of data set: Antifungal activity against Candida albicans ATCC 24433 assessed as synergistic growth inhibition after 24 hrs in presence of fluconazole by broth microdilution assay. It is filed as functional. The following applies: ATCC 24433, 24 h. In outline: (§1)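 Checkerboard in RPMI-1640/MOPS, inoculum 1.0 × 10^4 cfu/mL, 35 °C, 24 h, OD 595 nm. Compound 25 to 0.8 μg/mL against fluconazole 4.0 to 0.0078 μg/mL. MIC = concentrations giving ≥80% growth reduction. FICI ≤ 0.5 counts as synergy; values compared at fluconazole 0.031 μg/mL.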

The subject of data set [3] is Candida albicans. Kind of data set: Antifungal activity against Candida albicans ATCC 24433 assessed as fractional inhibition concentration ratio in presence of fluconazole by checkerboard assay. It is filed as functional. The method, boiled down: as §1
For data set [4], the system named is Candida albicans. Kind of data set: Antifungal activity against Candida albicans ATCC 24433 assessed as fractional inhibition concentration index in presence of fluconazole by checkerboard assay. It is filed as functional. In outline: as §1
Data set [5] relates to Candida albicans. Kind of data set: Antibiofilm activity against Candida albicans ATCC 24433 after 24 hrs by XTT-based colorimetric assay. It is filed as functional. The following applies: ATCC 24433, 24 h. The method, boiled down:
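XTT assay: YPD overnight culture, PBS-washed, 1.0 × 10^6 cfu/mL in RPMI-1640/MOPS; biofilms formed at 37 °C for 24 h, washed, then treated 24 h at 37 °C; 0.5 mg/mL XTT for 2 h, read at 490 nm. MIC = lowest concentration giving ≥80% reduction in XTT signal.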

Data set [6] has as its system Candida albicans. Kind of data set: Antibiofilm activity against Candida albicans ATCC 24433 after 24 hrs in presence of fluconazole by XTT-based colorimetric assay. It is filed as functional. The following applies: ATCC 24433, 24 h. In outline:
(§2)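 Preformed biofilms (1.0 × 10^6 cfu/mL in RPMI-1640/MOPS, 37 °C, 24 h) treated 24 h at 37 °C in a checkerboard: compounds 160 to 5 μg/mL, fluconazole 500 to 8 μg/mL. Read by 0.5 mg/mL XTT for 2 h at 490 nm, ≥80% reduction as endpoint; FICI calculated.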

Data set [7] relates to Candida albicans. Kind of data set: Synergistic antibiofilm activity against Candida albicans ATCC 24433 assessed as fractional inhibition concentration ratio after 24 hrs in presence of fluconazole by checkerboard assay. It is filed as functional. In outline: as §2
The test system of data set [8] is Candida albicans. Kind of data set: Synergistic antibiofilm activity against Candida albicans ATCC 24433 assessed as fractional inhibition concentration index after 24 hrs in presence of fluconazole checkerboard assay. It is filed as functional. The method, boiled down:
as §2

The subject of the next data set is U2OS. Kind of data set: Cytotoxicity against human U2OS cells by MTT assay. It is filed as cell-based. The method, boiled down: (§3)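 MTT assay with cisplatin as positive control.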
The next data set concerns MCF7. Kind of data set: Cytotoxicity against human MCF7 cells by MTT assay. It is filed as cell-based. In outline: as §3
For another data set, the system named is HepG2. Kind of data set: Cytotoxicity against human HepG2 cells by MTT assay. It is filed as cell-based. The method, boiled down: as §3
A further data set concerns Staphylococcus aureus. Kind of data set: Antibacterial activity against Staphylococcus aureus ATCC 25923 by broth microdilution method. It is filed as functional. In outline:
(§4)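 Broth microdilution in 96-well plates; MIC read by comparing OD with the growth control; amoxicillin and streptomycin as positive controls.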

A further data set concerns Bacillus subtilis. Kind of data set: Antibacterial activity against Bacillus subtilis ATCC 6633 by broth microdilution method. It is filed as functional. In outline: as §4
A further data set deals with Escherichia coli. Kind of data set: Antibacterial activity against Escherichia coli ATCC 25922 by broth microdilution method. It is filed as functional. In outline:
as §4

The next data set relates to Pseudomonas aeruginosa. Kind of data set: Antibacterial activity against Pseudomonas aeruginosa ATCC 9027 by broth microdilution method. It is filed as functional. The method, boiled down:
as §4

In the case of `C[C@](O)(CO)[C@@H]1CC[C@@]2(C)OC3=C(C[C@@H]12)C(=O)[C@]1(O)CO[C@H]3C1`, the MIC80 with Candida albicans [1] was more than 100 µg/mL; in the data set on Candida albicans [2], 25 µg/mL; against Candida albicans [5], more than 200 µg/mL; in the data set on Candida albicans [6], 80 µg/mL. For the same compound, the results for the Ratio in the data set with Candida albicans [3] and in the data set with Candida albicans [7] were less than 0.25 and less than 0.4, respectively. For the same compound, the “fractional inhibitory concentration index (FICI)” value in the data set with Candida albicans [4] is less than 0.38; with Candida albicans [8], less than 0.46. In addition, the Activity result in the data set on U2OS, in the data set with MCF7 and with HepG2 was “Non-toxic” each time.

Take `C=C(C)[C@@H]1CC[C@@]2(C)OC3=C(C[C@@H]12)C(=O)[C@](O)(CO)C[C@@H]3O`: the MIC is more than 100 µg/mL against Staphylococcus aureus, 89.3 µg/mL (≈ 290 µM) against Bacillus subtilis, more than 100 µg/mL in the data set on Escherichia coli and more than 100 µg/mL in the data set on Pseudomonas aeruginosa. Further, the MIC80 against Candida albicans [5] was more than 200 µg/mL. Besides, the Activity result in the data set with U2OS, in the data set on MCF7 and with HepG2 was “Non-toxic” in each case.

Turning to `C=C(C)[C@@H]1C[C@H](O)[C@@]2(C)OC3=C(C[C@@H]12)C(=O)[C@](O)(CO)C[C@@H]3O`, the MIC80 against Candida albicans [5] is more than 200 µg/mL; in the data set with Candida albicans [6], 80 µg/mL. For the same compound, the Ratio in the data set on Candida albicans [7] is given as less than 0.4. Further, the “fractional inhibitory concentration index (FICI)” value in the data set on Candida albicans [8] is less than 0.46. Besides, the Activity result in the data set on U2OS, with MCF7 and in the data set with HepG2 was “Non-toxic” in each case.

Consider `CC1(C)S[C@@H]2[C@H](NC(=O)[C@H](N)c3ccc(O)cc3)C(=O)N2[C@H]1C(=O)O` [AMOXICILLIN], for which the minimal inhibitory concentration (MIC) was 0.8 µg/mL (≈ 2.19 µM) in the data set with Staphylococcus aureus and 1 µg/mL (≈ 2.74 µM) in the data set on Bacillus subtilis.

Regarding `CC(C)[C@@]1(C(=O)O)OC(=O)/C(=C/c2ccccc2)O1`, the MIC80 with Candida albicans [1] is 87.5 µg/mL (≈ 334 µM); with Candida albicans [2], 6.3 µg/mL; against Candida albicans [5], more than 200 µg/mL; in the data set on Candida albicans [6], 20 µg/mL. Also, the Ratio is reported as 0.07 in the data set on Candida albicans [3] and less than 0.1 in the data set with Candida albicans [7]. For the same compound, the “fractional inhibitory concentration index (FICI)” value with Candida albicans [4] is given as 0.19; with Candida albicans [8], less than 0.16. Also, the Activity result in the data set with U2OS, in the data set with MCF7 and in the data set with HepG2 was “Non-toxic” in each case.

For the compound `C=C(COC(C)=O)[C@@H]1CC[C@@]2(C)OC3=C(C[C@@H]12)C(=O)[C@]1(O)CO[C@H]3C1`, the MIC80 with Candida albicans [5] was more than 200 µg/mL. For the same compound, the Activity result in the data set with U2OS, with MCF7 and in the data set on HepG2 was “Non-toxic” in each case.

On to `COC(=O)[C@]1(C(C)C)OC(=O)/C(=C\c2ccc(O)cc2)O1`, for which the MIC80 against Candida albicans [5] is more than 200 µg/mL. The Activity entry with U2OS, with MCF7 and in the data set with HepG2 was “Non-toxic” each time.

On to `C=C(C)[C@@H]1CC[C@@]2(C)OC3=C(C[C@@H]12)C(=O)[C@H](OC)C[C@@H]3O`, for which the minimum inhibitory concentration (MIC) was more than 100 µg/mL in the data set with Staphylococcus aureus, 37.3 µg/mL (≈ 128 µM) with Bacillus subtilis, more than 100 µg/mL against Escherichia coli and more than 100 µg/mL against Pseudomonas aeruginosa. This compound also had an MIC80 against Candida albicans [5] of more than 200 µg/mL. Besides, the Activity result with U2OS, in the data set with MCF7 and in the data set with HepG2 was “Non-toxic” in each case.

As for `C=C(C)[C@@H]1CC[C@@]2(C)OC3=C(C[C@@H]12)C(=O)[C@]1(O)CO[C@H]3C1`, the MIC was more than 100 µg/mL in the data set on Staphylococcus aureus, more than 100 µg/mL against Bacillus subtilis, more than 100 µg/mL against Escherichia coli and 25.5 µg/mL (≈ 87.8 µM) with Pseudomonas aeruginosa. In the data set on Candida albicans [5], this compound showed an MIC80 of more than 200 µg/mL. The Activity entry in the data set with U2OS, in the data set with MCF7 and in the data set on HepG2 was “Non-toxic” in each case.

In the data set on Candida albicans [5], `C=C(C)[C@@H]1CC[C@@]2(C)OC3=C(C[C@@H]12)C(=O)[C@@H]1C[C@@]3(O)CO1` displayed an MIC80 of more than 200 µg/mL. Moreover, the Activity result with U2OS, in the data set on MCF7 and with HepG2 was “Non-toxic” throughout.

On to `C=C(C)[C@@H]1CC[C@@]2(C)OC3=C(C[C@@H]12)C(=O)[C@H](O)C[C@@H]3O`, for which the MIC80 in the data set on Candida albicans [5] was more than 200 µg/mL. Also, the Activity result with U2OS, in the data set with MCF7 and in the data set on HepG2 was “Non-toxic” each time.

Regarding `CN[C@@H]1[C@H](O[C@H]2[C@H](O[C@H]3[C@H](O)[C@@H](O)[C@H](N=C(N)N)[C@@H](O)[C@@H]3N=C(N)N)O[C@@H](C)[C@]2(O)C=O)O[C@@H](CO)[C@H](O)[C@H]1O` [STREPTOMYCIN], the MIC against Escherichia coli turned out to be 2.4 µg/mL (≈ 4.13 µM); in the data set on Pseudomonas aeruginosa it was 1.7 µg/mL (≈ 2.92 µM).

On to `CC(C)(O)[C@@H]1CC[C@@]2(C)OC3=C(C[C@@H]12)C(=O)[C@]1(O)CO[C@H]3C1`, for which the MIC80 is 15.5 µg/mL (≈ 50.3 µM) in the data set on Candida albicans [1], 6.3 µg/mL in the data set on Candida albicans [2], more than 200 µg/mL against Candida albicans [5] and 80 µg/mL with Candida albicans [6]. Moreover, the MIC in the data set with Staphylococcus aureus is more than 100 µg/mL; against Bacillus subtilis, 67.7 µg/mL (≈ 220 µM); in the data set on Escherichia coli it was 35.9 µg/mL (≈ 116 µM); in the data set on Pseudomonas aeruginosa, 52.1 µg/mL (≈ 169 µM). Also, the “fractional inhibitory concentration index (FICI)” value in the data set on Candida albicans [4] is given as 0.32; in the data set with Candida albicans [8], less than 0.46. Further, the Ratio in the data set with Candida albicans [7] is given as less than 0.4. The Activity entry with U2OS, in the data set with MCF7 and with HepG2 was “Non-toxic” in each case.

In turn, `C=C(CO)[C@@H]1CC[C@@]2(C)OC3=C(C[C@@H]12)C(=O)[C@]1(O)CO[C@H]3C1` came in with an MIC80 against Candida albicans [5] of more than 200 µg/mL. Moreover, the Activity entry in the data set on U2OS, with MCF7 and in the data set with HepG2 was “Non-toxic” throughout.

With `Oc1cccc2c1[C@H](O)[C@@H]1O[C@@H]1C21Oc2cccc3cccc(c23)O1`, the MIC80 with Candida albicans [1] was found to be 24.3 µg/mL (≈ 72.7 µM); with Candida albicans [2] it was 6.3 µg/mL; in the data set on Candida albicans [5], 145 µg/mL (≈ 434 µM); with Candida albicans [6], 40 µg/mL. Moreover, the minimal inhibitory concentration (MIC) was 37.7 µg/mL (≈ 113 µM) in the data set with Staphylococcus aureus, 59.5 µg/mL (≈ 178 µM) with Bacillus subtilis, more than 100 µg/mL against Escherichia coli and 45.5 µg/mL (≈ 136 µM) against Pseudomonas aeruginosa. Moreover, the Ratio in the data set on Candida albicans [3] turned out to be 0.26; in the data set with Candida albicans [7], 0.28. Also, the “fractional inhibitory concentration index (FICI)” value in the data set on Candida albicans [4] was 0.38; with Candida albicans [8], less than 0.34. For the same compound, the Activity entry in the data set on U2OS, in the data set with MCF7 and in the data set on HepG2 was “Non-toxic” throughout.

`C=C(C)[C@@H]1C[C@H](O)[C@@]2(C)OC3=C(C[C@@H]12)C(=O)[C@]1(O)CO[C@H]3C1`: the MIC80 against Candida albicans [5] was more than 200 µg/mL; in the data set with Candida albicans [6] it was 80 µg/mL. Also, the Ratio in the data set on Candida albicans [7] is less than 0.4. The “fractional inhibitory concentration index (FICI)” value with Candida albicans [8] is less than 0.46. Moreover, the Activity result in the data set on U2OS, in the data set on MCF7 and with HepG2 was “Non-toxic” each time.

Regarding `C=C(C)[C@@H]1CC[C@@]2(C)OC3=C(C[C@@H]12)C(=O)[C@@H](OC)C[C@@H]3O`, the MIC80 against Candida albicans [5] is more than 200 µg/mL. Moreover, the Activity result in the data set with U2OS, with MCF7 and with HepG2 was “Non-toxic” throughout.
